Reference: ChEMBL document CHEMBL2417474, “Synthesis, antiproliferative and anti-inflammatory activities of some novel 6-aryl-2-(p-(methanesulfonyl)phenyl)-4,5-dihydropyridazi-3(2H)-ones” (Eur J Med Chem, 2013)

Legend:
OVCAR-5 = assay: Growth inhibition of human OVCAR5 cells assessed as cell growth at 10 uM after 48 hrs by sulforhodamine B assay; type: functional; conditions: OVCAR-5, 48 h, read-out: Activity
Rattus norvegicus = assay: Antiinflammatory activity in Wistar rat assessed as inhibition of carrageenan-induced paw edema at 0.05 mmol/kg, po administered 30 mins prior challenge measured after 5 hrs; type: functional
In short: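 Wistar rats of either sex, 150–175 g, fasted 16 h, 6 per group. Dosed orally at 0.05 mmol/kg, suspended in 1% CMC in water (10 ml/kg). 30 min later, 0.1 ml of 1% carrageenan in saline injected subplantar into the left hind paw. Paw volume read by plethysmometer at 0, 3 and 5 h. % inhibition = (1 − Vt/Vc) × 100 against the vehicle group.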

ACHN = assay: Growth inhibition of human ACHN cells after 48 hrs by sulforhodamine B assay; type: functional
In short: (§1)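 NCI 60-cell-line panel grown in RPMI-type medium with 5% fetal calf serum and 2 mM L-glutamine. Cells preincubated 24 h, then exposed continuously for 48 h to compound in DMSO at 10^-4 to 10^-8 M (five 10-fold levels). Growth read by SRB protein stain. GI50 is the concentration giving a 50% reduction in net protein increase relative to control cells.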

[1] = Growth inhibition of human EKVX cells assessed as cell growth at 10 uM after 48 hrs by sulforhodamine B assay; type: functional; conditions: read-out: Activity
CCRF-CEM [2] = assay: Growth inhibition of human CCRF-CEM cells after 48 hrs by sulforhodamine B assay; type: functional, cell-based; in short: as §1
SF-295 = assay: Growth inhibition of human SF295 cells assessed as cell growth at 10 uM after 48 hrs by sulforhodamine B assay; type: functional; conditions: SF-295, 48 h, read-out: Activity
IGROV-1 = assay: Growth inhibition of human IGROV1 cells after 48 hrs by sulforhodamine B assay; type: functional; conditions: IGROV-1, 48 h; in short: as §1
SK-MEL-5 = assay: Growth inhibition of human SK-MEL-5 cells after 48 hrs by sulforhodamine B assay; type: functional; conditions: SK-MEL-5, 48 h
In short: (§2)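 NCI 60-cell-line panel. Cells were grown in medium with 5% fetal calf serum and 2 mM L-glutamine, then preincubated 24 h in plates. Compounds were added from DMSO at five 10-fold concentrations from 100 to 0.01 µM and left on cells continuously for 48 h. Cell growth was read by sulforhodamine B protein stain. GI50 is the concentration that halves net protein increase relative to control cells.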

UACC-257 = assay: Growth inhibition of human UACC257 cells after 48 hrs by sulforhodamine B assay; type: functional; conditions: UACC-257, 48 h
In short: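 NCI 60-line panel. Cells were grown in medium with 5% fetal calf serum and 2 mM L-glutamine and preincubated 24 h in plates. Compound in DMSO was added at 10^-4 to 10^-8 M (five 10-fold levels), with continuous exposure for 48 h. Growth was read by SRB protein staining. GI50 is the concentration giving 50% reduction in net protein increase versus control cells.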

SNB-19 = assay: Growth inhibition of human SNB19 cells assessed as cell growth at 10 uM after 48 hrs by sulforhodamine B assay; type: functional; conditions: SNB-19, 48 h, read-out: Activity
UACC-62 = assay: Growth inhibition of human UACC62 cells assessed as cell growth at 10 uM after 48 hrs by sulforhodamine B assay; type: functional; conditions: UACC-62, 48 h, read-out: Activity
In short: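 Single-dose NCI screen. Tumor lines were cultured in medium with 5% fetal calf serum and 2 mM L-glutamine, preincubated 24 h, then given compound in DMSO. After 48 h continuous exposure, cell growth was estimated by sulforhodamine B protein assay.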

HCT-15 [3] = assay: Growth inhibition of human HCT15 cells assessed as cell growth at 10 uM after 48 hrs by sulforhodamine B assay; type: functional; conditions: HCT-15, 48 h, read-out: Activity
HCT-116 [4] = assay: Growth inhibition of human HCT116 cells assessed as cell growth at 10 uM after 48 hrs by sulforhodamine B assay; type: functional; conditions: HCT-116, 48 h, read-out: Activity
NCI-H460 = assay: Growth inhibition of human NCI-H460 cells assessed as cell growth at 10 uM after 48 hrs by sulforhodamine B assay; type: functional; conditions: NCI-H460, 48 h, read-out: Activity
786-0 = assay: Growth inhibition of human 786-0 cells after 48 hrs by sulforhodamine B assay; type: functional; conditions: 786-0, 48 h; in short: as §1
[5] = Growth inhibition of human NCI-ADR-RES cells after 48 hrs by sulforhodamine B assay; type: functional; in short: as §2
HOP-62 = assay: Growth inhibition of human HOP62 cells after 48 hrs by sulforhodamine B assay; type: functional; conditions: HOP-62, 48 h; for CC50: read-out: LC50 (the source's name); in short: as §1
OVCAR-4 = assay: Growth inhibition of human OVCAR4 cells after 48 hrs by sulforhodamine B assay; type: functional; conditions: OVCAR-4, 48 h; in short: as §2
CAKI-1 = assay: Growth inhibition of human CAKI-1 cells after 48 hrs by sulforhodamine B assay; type: functional; conditions: CAKI-1, 48 h; in short: as §1
NCI-H23 = assay: Growth inhibition of human NCI-H23 cells assessed as cell growth at 10 uM after 48 hrs by sulforhodamine B assay; type: functional; conditions: NCI-H23, 48 h, read-out: Activity
LOX IMVI = assay: Growth inhibition of human LOXIMVI cells assessed as cell growth at 10 uM after 48 hrs by sulforhodamine B assay; type: functional; conditions: read-out: Activity
Malme-3M = assay: Growth inhibition of human MALME-3M cells assessed as cell growth at 10 uM after 48 hrs by sulforhodamine B assay; type: functional; conditions: read-out: Activity
HCT-116 [6] = assay: Growth inhibition of human HCT116 cells after 48 hrs by sulforhodamine B assay; type: functional; conditions: HCT-116, 48 h; in short: as §1
MDA-MB-468 = assay: Growth inhibition of human MDA-MB-468 cells assessed as cell growth at 10 uM after 48 hrs by sulforhodamine B assay; type: functional; conditions: MDA-MB-468, 48 h, read-out: Activity
RXF 393 = assay: Growth inhibition of human RXF393 cells assessed as cell growth at 10 uM after 48 hrs by sulforhodamine B assay; type: functional; conditions: RXF 393, 48 h, read-out: Activity
CCRF-CEM [7] = assay: Growth inhibition of human CCRF-CEM cells assessed as cell growth at 10 uM after 48 hrs by sulforhodamine B assay; type: functional; conditions: read-out: Activity
HCT-15 [8] = assay: Growth inhibition of human HCT15 cells after 48 hrs by sulforhodamine B assay; type: functional; conditions: HCT-15, 48 h; in short: as §1
SF-268 = assay: Growth inhibition of human SF268 cells assessed as cell growth at 10 uM after 48 hrs by sulforhodamine B assay; type: functional; conditions: SF-268, 48 h, read-out: Activity

Cc1cc(O)ccc1C1=NN(c2ccc(S(C)(=O)=O)cc2)C(=O)CC1
growth at 10 µM (OVCAR-5): 98%
inhibition in vivo at 50 µmol/kg (Rattus norvegicus): 52.6%
GI50 (ACHN): 37.8 µM
LC50 (concentration killing 50% of starting cells) (ACHN): > 100 µM
TGI (ACHN): > 100 µM
growth at 10 µM [1]: 72.2%
GI50 (CCRF-CEM [2]): 9.09 µM
TGI (CCRF-CEM [2]): > 100 µM
CC50 (CCRF-CEM [2]; read-out: LC50 (the source's name)): > 100 µM
growth at 10 µM (SF-295): 32.1%
GI50 (IGROV-1): 7.13 µM
LC50 (IGROV-1): > 100 µM
TGI (IGROV-1): > 100 µM
GI50 (SK-MEL-5): 5.49 µM
LC50 (SK-MEL-5): > 100 µM
TGI (SK-MEL-5): > 100 µM
GI50 (UACC-257): 5.65 µM
LC50 (concentration killing 50% of cells) (UACC-257): > 100 µM
TGI (UACC-257): > 100 µM
growth at 10 µM (SNB-19): 78.2%
growth at 10 µM (UACC-62): 52.9%
growth at 10 µM (HCT-15 [3]): 44.9%
growth at 10 µM (HCT-116 [4]): 52.4%
growth at 10 µM (NCI-H460): 73.1%
GI50 (786-0): 92.5 µM
LC50 (786-0): > 100 µM
TGI (786-0): > 100 µM
GI50 [5]: 3.26 µM
LC50 [5]: > 100 µM
TGI [5]: > 100 µM
GI50 (HOP-62): 9.07 µM
TGI (HOP-62): > 100 µM
CC50 (HOP-62): > 100 µM
GI50 (OVCAR-4): 76.9 µM
LC50 (OVCAR-4): > 100 µM
TGI (OVCAR-4): > 100 µM
LC50 (lethal concentration, 50% cell kill) (CAKI-1): > 100 µM
growth at 10 µM (NCI-H23): 32.9%
growth at 10 µM (LOX IMVI): 67.5%
growth at 10 µM (Malme-3M): 52.7%
GI50 (HCT-116 [6]): 3.78 µM
LC50 (concentration killing 50% of cells) (HCT-116 [6]): > 100 µM
TGI (HCT-116 [6]): > 100 µM
growth at 10 µM (MDA-MB-468): 103%
growth at 10 µM (RXF 393): 81.2%
growth at 10 µM (CCRF-CEM [7]): 69.7%
GI50 (HCT-15 [8]): 7.91 µM
LC50 (HCT-15 [8]): > 100 µM
TGI (HCT-15 [8]): > 100 µM
growth at 10 µM (SF-268): 80.3%

Cc1ccc(C2=NN(c3ccc(S(C)(=O)=O)cc3)C(=O)CC2)cc1
growth at 10 µM (OVCAR-5): 53.1%
inhibition in vivo at 50 µmol/kg (Rattus norvegicus): 60.5%
GI50 (ACHN): 4.02 µM
LC50 (concentration killing 50% of starting cells) (ACHN): > 100 µM
TGI (ACHN): > 100 µM
GI50 (CCRF-CEM [2]): 1.16 µM
IC50 (CCRF-CEM [2]): > 100 µM
TGI (CCRF-CEM [2]): > 100 µM
GI50 (IGROV-1): 0.83 µM
LC50 (IGROV-1): > 100 µM
TGI (IGROV-1): > 100 µM
GI50 (SK-MEL-5): 0.41 µM
LC50 (SK-MEL-5): > 100 µM
TGI (SK-MEL-5): > 100 µM
GI50 (UACC-257): 0.61 µM
LC50 (concentration killing 50% of cells) (UACC-257): > 100 µM
TGI (UACC-257): > 100 µM
growth at 10 µM (SNB-19): 55%
growth at 10 µM (UACC-62): 42.9%
growth at 10 µM (HCT-116 [4]): 17.7%
GI50 (786-0): 5.78 µM
LC50 (786-0): > 100 µM
TGI (786-0): > 100 µM
GI50 [5]: 0.27 µM
LC50 [5]: > 100 µM
GI50 (HOP-62): 1.3 µM
TGI (HOP-62): > 100 µM
CC50 (HOP-62): > 100 µM
GI50 (OVCAR-4): > 100 µM
LC50 (OVCAR-4): > 100 µM
TGI (OVCAR-4): > 100 µM
GI50 (CAKI-1): 0.29 µM
LC50 (lethal concentration, 50% cell kill) (CAKI-1): > 100 µM
growth at 10 µM (NCI-H23): -19.6%
growth at 10 µM (LOX IMVI): 33.7%
growth at 10 µM (Malme-3M): 45.5%
GI50 (HCT-116 [6]): 0.41 µM
LC50 (concentration killing 50% of cells) (HCT-116 [6]): > 100 µM
TGI (HCT-116 [6]): > 100 µM
growth at 10 µM (MDA-MB-468): 23.9%
growth at 10 µM (RXF 393): 15.4%
growth at 10 µM (CCRF-CEM [7]): 14.9%
GI50 (HCT-15 [8]): 0.61 µM
LC50 (HCT-15 [8]): > 100 µM
TGI (HCT-15 [8]): > 100 µM
growth at 10 µM (SF-268): 55.2%
